Experimental data as given in ChEMBL document CHEMBL5678799 (Biochem J, 2009).
Activity calls are given as the source filed them. No cut-off for these calls is given here.

How the values were obtained:
[1] = target: Calcium/calmodulin-dependent protein kinase type 1 (Homo sapiens) (UniProt Q14012); assay: Inhibition of recombinant human N-terminal GST-tagged CAMK1alpha (2 to 369 residues) expressed in Escherichia coli assessed as remaining activity at 10 uM using YLRRRLSDSNF as substrate incubated for 30 mins in presence of [gamma-33P]ATP by filter binding method relative to control
Calcium/calmodulin-dependent protein kinase type 1 (Homo sapiens), sequence (Q14012 whole entry, looked up, the tested form may be a part): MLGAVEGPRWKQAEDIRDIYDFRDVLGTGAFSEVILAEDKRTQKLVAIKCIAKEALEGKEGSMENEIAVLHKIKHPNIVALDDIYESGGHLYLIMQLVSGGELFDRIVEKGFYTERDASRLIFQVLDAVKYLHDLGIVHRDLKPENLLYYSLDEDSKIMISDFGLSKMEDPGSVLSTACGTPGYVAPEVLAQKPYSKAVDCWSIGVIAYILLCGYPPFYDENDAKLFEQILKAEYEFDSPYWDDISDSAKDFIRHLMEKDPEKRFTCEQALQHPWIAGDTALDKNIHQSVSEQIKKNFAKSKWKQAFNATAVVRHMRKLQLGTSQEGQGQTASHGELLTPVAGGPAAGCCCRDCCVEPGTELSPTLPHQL
Procedure, shortened: (§1)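 Run robotically for 30 min at 21 °C under linear conditions. Compound at 1 or 10 µM. Percentage activity remaining versus control without compound, triplicate mean ± S.D.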

[2] = target: Tyrosine-protein kinase BTK (Homo sapiens) (UniProt Q06187); assay: Inhibition of recombinant human N-terminal His6-tagged BTK (2 to 659 residues) expressed in baculovirus infected Sf21 cells assessed as remaining activity at 1 uM using KVEKIGEGTYGVVYK as substrate incubated for 30 mins in presence of [gamma-33P]ATP by filter binding method relative to control
Tyrosine-protein kinase BTK (Homo sapiens), sequence (Q06187 whole entry, the tested form may be a part): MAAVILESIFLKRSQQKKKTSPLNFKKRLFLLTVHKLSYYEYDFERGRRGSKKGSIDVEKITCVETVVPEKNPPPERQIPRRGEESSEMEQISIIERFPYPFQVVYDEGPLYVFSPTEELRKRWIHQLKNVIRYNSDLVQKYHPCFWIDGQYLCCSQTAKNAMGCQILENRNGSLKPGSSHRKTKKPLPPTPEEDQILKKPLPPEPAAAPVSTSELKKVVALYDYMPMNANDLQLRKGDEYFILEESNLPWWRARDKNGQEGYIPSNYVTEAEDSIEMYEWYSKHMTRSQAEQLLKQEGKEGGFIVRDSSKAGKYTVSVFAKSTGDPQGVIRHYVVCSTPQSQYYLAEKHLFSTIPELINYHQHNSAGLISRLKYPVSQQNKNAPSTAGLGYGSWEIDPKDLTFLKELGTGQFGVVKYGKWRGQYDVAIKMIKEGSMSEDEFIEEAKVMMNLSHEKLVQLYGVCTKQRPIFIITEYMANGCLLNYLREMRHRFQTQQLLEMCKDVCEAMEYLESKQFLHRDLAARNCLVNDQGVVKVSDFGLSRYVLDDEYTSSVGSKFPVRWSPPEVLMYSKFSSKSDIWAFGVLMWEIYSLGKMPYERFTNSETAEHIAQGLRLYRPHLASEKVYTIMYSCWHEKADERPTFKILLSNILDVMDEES
Procedure, shortened: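 Incubation was 30 min at room temperature (21 °C) under conditions linear with time and enzyme amount. Activity is reported as percent of control lacking compound, triplicate mean ± S.D.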

[3] = target: Tyrosine-protein kinase CSK (Homo sapiens) (UniProt P41240); assay: Inhibition of recombinant human N-terminal GST-tagged CSK (1 to 450 residues) expressed in Escherichia coli assessed as remaining activity at 1 uM Cdc2 peptide as substrate incubated for 30 mins in presence of [gamma-33P]ATP by filter binding method relative to control
Tyrosine-protein kinase CSK (Homo sapiens), sequence (P41240 2-450 limits assumed): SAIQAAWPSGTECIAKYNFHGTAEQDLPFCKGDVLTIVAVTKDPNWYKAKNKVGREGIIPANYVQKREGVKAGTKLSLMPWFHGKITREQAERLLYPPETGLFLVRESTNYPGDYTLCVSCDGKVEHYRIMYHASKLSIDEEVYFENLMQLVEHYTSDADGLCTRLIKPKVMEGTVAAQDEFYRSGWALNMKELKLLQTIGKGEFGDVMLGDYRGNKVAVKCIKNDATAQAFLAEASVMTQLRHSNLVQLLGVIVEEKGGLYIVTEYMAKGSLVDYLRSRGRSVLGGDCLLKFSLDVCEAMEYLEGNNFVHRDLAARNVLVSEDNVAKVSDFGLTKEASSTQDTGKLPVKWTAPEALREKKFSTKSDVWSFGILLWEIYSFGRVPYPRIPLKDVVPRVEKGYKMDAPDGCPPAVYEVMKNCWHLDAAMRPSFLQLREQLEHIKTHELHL
Procedure, shortened: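 Incubations ran robotically for 30 min at room temperature (21 °C) under linear conditions. Results are percent activity remaining versus controls without compound, as the mean of triplicates ± S.D.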

[4] = target: Mitogen-activated protein kinase 3 (Homo sapiens) (UniProt P27361); assay: Inhibition of recombinant human N-terminal GST-tagged ERK1 (2 to 379 residues) expressed in Escherichia coli assessed as remaining activity at 1 uM using MBP as substrate incubated for 30 mins in presence of [gamma-33P]ATP by filter binding method relative to control
Mitogen-activated protein kinase 3 (Homo sapiens), sequence (P27361 whole entry, the tested form may be a part): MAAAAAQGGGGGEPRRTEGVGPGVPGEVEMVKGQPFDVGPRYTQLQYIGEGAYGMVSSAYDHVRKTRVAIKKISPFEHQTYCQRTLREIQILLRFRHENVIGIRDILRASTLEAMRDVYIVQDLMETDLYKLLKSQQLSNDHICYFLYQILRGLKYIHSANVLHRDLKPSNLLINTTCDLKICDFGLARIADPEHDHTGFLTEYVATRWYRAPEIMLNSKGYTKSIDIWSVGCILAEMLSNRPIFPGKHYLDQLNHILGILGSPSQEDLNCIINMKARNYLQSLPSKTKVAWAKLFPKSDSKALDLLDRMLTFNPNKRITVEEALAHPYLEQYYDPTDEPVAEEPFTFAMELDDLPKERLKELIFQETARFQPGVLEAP
Procedure, shortened: (§2)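 Kinase panel run robotically at 21 °C for 30 min, linear in time and enzyme. […] Compound tested at 1 or 10 µM. Activity given as percentage of incubations without compound, mean of triplicates ± S.D.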

[5] = target: Insulin-like growth factor 1 receptor (Homo sapiens) (UniProt P08069); assay: Inhibition of recombinant human N-terminal His6-tagged IGF1R (954 to 1367 residues) expressed in baculovirus infected Sf21 cells assessed as remaining activity at 1 uM using KKKSPGEYVNIEFG as substrate incubated for 30 mins in presence of [gamma-33P]ATP by filter binding method relative to control
Insulin-like growth factor 1 receptor (Homo sapiens), sequence (P08069 31-736 limits assumed): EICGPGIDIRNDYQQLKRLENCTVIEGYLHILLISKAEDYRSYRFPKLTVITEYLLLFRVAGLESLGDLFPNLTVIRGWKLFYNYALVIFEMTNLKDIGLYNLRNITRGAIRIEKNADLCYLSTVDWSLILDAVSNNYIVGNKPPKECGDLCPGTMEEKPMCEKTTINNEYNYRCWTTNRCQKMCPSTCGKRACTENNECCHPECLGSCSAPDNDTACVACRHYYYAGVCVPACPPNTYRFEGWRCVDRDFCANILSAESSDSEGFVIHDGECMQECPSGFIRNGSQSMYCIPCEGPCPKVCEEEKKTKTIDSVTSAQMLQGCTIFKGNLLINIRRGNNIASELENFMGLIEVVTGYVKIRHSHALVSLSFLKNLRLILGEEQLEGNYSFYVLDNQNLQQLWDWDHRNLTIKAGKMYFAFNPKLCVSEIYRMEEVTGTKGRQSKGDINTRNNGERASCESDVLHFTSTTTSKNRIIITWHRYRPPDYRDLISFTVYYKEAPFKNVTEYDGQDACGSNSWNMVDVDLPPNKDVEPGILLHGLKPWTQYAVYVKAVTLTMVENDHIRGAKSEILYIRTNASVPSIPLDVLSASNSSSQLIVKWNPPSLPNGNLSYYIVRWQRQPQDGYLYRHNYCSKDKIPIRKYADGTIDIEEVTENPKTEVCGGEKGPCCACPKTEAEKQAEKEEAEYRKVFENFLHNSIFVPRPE
Insulin-like growth factor 1 receptor (Homo sapiens), sequence (P08069 741-1367 limits assumed): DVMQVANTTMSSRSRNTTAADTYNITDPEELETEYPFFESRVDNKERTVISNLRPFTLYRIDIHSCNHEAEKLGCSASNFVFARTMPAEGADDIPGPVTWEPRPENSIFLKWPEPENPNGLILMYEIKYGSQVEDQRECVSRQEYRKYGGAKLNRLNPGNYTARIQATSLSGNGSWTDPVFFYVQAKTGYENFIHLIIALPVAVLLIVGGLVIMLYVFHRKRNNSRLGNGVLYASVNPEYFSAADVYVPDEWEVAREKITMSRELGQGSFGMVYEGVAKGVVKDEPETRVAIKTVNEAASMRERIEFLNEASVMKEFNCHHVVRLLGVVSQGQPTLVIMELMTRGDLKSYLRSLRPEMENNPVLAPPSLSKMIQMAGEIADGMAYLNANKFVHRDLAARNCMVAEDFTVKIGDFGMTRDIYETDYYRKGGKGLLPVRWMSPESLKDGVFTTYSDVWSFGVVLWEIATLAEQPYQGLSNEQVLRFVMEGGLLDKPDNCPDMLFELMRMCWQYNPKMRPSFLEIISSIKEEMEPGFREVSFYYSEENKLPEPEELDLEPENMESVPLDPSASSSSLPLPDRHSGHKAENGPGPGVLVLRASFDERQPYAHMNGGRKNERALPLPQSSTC
Procedure, shortened: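 Radiometric kinase panel run robotically at room temperature (21 °C) for 30 min, linear in time and enzyme. […] Activity is expressed as percent of control without compound, from triplicate determinations ± S.D.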

[6] = target: Ribosomal protein S6 kinase alpha-3 (Homo sapiens) (UniProt P51812); assay: Inhibition of recombinant human N-terminal His6-tagged RSK2 (2 to 740 residues) expressed in baculovirus infected Sf21 cells assessed as remaining activity at 1 uM using KKLNRTLSVA as substrate incubated for 30 mins in presence of [gamma-33P]ATP by filter binding method relative to control
Procedure, shortened: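 Assays ran 30 min at 21 °C, robotically and in the linear range. Remaining activity is given relative to incubations lacking compound, as the average of triplicate determinations ± S.D.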

[7] = target: Ephrin type-A receptor 2 (Homo sapiens) (UniProt P29317); assay: Inhibition of recombinant human N-terminal GST-tagged EPHA2 (591 to 976 residues) expressed in Escherichia coli assessed as remaining activity at 10 uM using Poly (Glu,Tyr) as substrate incubated for 30 mins in presence of [gamma-33P]ATP by filter binding method relative to control; procedure, shortened: as §1
[8] = target: Mitogen-activated protein kinase 3 (Homo sapiens) (UniProt P27361); assay: Inhibition of recombinant human N-terminal GST-tagged ERK1 (2 to 379 residues) expressed in Escherichia coli assessed as remaining activity at 10 uM using MBP as substrate incubated for 30 mins in presence of [gamma-33P]ATP by filter binding method relative to control; procedure, shortened: as §2
[9] = target: Mitogen-activated protein kinase 11 (Homo sapiens) (UniProt Q15759); assay: Inhibition of recombinant human N-terminal GST-tagged P38beta (1 to 364 residues) expressed in Escherichia coli assessed as remaining activity at 10 uM using MBP as substrate incubated for 30 mins in presence of [gamma-33P]ATP by filter binding method relative to control
Mitogen-activated protein kinase 11 (Homo sapiens), sequence (Q15759 whole entry, the tested form may be a part): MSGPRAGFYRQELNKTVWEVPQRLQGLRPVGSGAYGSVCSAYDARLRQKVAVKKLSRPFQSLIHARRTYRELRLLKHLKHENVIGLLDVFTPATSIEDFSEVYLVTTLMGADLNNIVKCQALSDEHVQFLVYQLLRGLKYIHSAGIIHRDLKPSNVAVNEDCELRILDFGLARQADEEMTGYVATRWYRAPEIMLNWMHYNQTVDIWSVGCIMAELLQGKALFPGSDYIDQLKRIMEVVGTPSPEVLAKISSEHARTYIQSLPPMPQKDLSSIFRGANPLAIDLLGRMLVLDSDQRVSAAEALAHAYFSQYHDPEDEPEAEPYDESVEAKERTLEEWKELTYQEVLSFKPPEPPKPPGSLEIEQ
Procedure, shortened: (§3)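 Panel assays were run for 30 min at 21 °C, within the linear range for time and enzyme. […] Results are percent activity remaining relative to compound-free control, averaged from triplicate ± S.D.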

[10] = target: Serine/threonine-protein kinase PAK 5 (Homo sapiens) (UniProt Q9P286); assay: Inhibition of recombinant human N-terminal GST-tagged PAK5 (2 to 719 residues) expressed in Escherichia coli assessed as remaining activity at 10 uM using RRRLSFAEPG as substrate incubated for 30 mins in presence of [gamma-33P]ATP by filter binding method relative to control; procedure, shortened: as §3
[11] = target: 3-phosphoinositide-dependent protein kinase 1 (Homo sapiens) (UniProt O15530); assay: Inhibition of recombinant human His6-tagged PDK1 (52 to 556 residues) expressed in baculovirus infected Sf21 cells assessed as remaining activity at 10 uM using PDKtide as substrate incubated for 30 mins in presence of [gamma-33P]ATP by filter binding method relative to control
3-phosphoinositide-dependent protein kinase 1 (Homo sapiens), sequence (O15530 whole entry, the tested form may be a part): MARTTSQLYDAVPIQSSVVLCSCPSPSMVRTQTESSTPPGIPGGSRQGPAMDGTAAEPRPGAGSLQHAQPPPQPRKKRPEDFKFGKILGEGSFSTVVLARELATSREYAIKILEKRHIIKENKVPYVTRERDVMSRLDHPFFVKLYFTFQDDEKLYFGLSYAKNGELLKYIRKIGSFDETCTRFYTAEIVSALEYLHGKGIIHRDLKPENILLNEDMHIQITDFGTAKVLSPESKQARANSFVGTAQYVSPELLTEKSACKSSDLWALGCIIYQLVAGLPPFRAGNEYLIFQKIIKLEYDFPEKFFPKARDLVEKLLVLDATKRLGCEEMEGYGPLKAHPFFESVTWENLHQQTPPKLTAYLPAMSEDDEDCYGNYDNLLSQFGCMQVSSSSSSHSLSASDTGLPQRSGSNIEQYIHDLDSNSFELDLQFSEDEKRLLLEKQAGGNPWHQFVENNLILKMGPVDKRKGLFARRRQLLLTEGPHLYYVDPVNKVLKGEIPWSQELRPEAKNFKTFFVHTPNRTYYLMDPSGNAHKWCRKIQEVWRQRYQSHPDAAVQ
Procedure, shortened: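 Robotic radiometric panel assay, 30 min at room temperature (21 °C), with 10 mM magnesium acetate. […] Compound at 1 or 10 µM. Residual activity expressed relative to compound-free control; triplicate average ± S.D.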

HEK293 = assay: Inhibition of PI3K in IGF1-stimulated HEK293 cells assessed as reduction in IGF1-stimulated PtdIns(3,4,5)P3 production at 1 uM pre incubated for 30 mins followed by IGF1-stimulation for 10 mins; assay type: cell-based; details: Homo sapiens
MEF [12] = assay: Induction of cell cycle arrest in MEF cells assessed as accumulation at S phase at 3 uM incubated for 1 to 3 days by propidium iodide staining based flow cytometric analysis (reference value: 61.5 +/- 0.78%); assay type: toxicity; details: mouse, time 1-3 day
MEF [13] = assay: Induction of cell cycle arrest in mLST8 knockout MEF cells assessed as accumulation at S phase at 3 uM incubated for 1 to 3 days by propidium iodide staining based flow cytometric analysis (reference value: 59.7 +/- 0.49%); assay type: toxicity; details: mouse, time 1-3 day
mTORC1 (Homo sapiens) = mTORC1 (Homo sapiens) (UniProt P42345+Q8N122+Q9BVC4); details: HEK293, dose 30-1000 nM, time 30.0 min
mTORC2 (Homo sapiens) = mTORC2 (Homo sapiens) (UniProt P42345+Q6R327+Q9BVC4+Q9BPZ7); details: HEK293, dose 30-1000 nM, time 30.0 min
[14] = target: Serine/threonine-protein kinase D1 (Homo sapiens) (UniProt Q15139); assay: Inhibition of recombinant human N-terminal His6-tagged PKD1 (2 to 912 residues) expressed in baculovirus infected Sf21 cells assessed as remaining activity at 1 uM using KKLNRTLSVA as substrate incubated for 30 mins in presence of [gamma-33P]ATP by filter binding method relative to control
Serine/threonine-protein kinase D1 (Homo sapiens), sequence (Q15139 whole entry, looked up, the tested form may be a part): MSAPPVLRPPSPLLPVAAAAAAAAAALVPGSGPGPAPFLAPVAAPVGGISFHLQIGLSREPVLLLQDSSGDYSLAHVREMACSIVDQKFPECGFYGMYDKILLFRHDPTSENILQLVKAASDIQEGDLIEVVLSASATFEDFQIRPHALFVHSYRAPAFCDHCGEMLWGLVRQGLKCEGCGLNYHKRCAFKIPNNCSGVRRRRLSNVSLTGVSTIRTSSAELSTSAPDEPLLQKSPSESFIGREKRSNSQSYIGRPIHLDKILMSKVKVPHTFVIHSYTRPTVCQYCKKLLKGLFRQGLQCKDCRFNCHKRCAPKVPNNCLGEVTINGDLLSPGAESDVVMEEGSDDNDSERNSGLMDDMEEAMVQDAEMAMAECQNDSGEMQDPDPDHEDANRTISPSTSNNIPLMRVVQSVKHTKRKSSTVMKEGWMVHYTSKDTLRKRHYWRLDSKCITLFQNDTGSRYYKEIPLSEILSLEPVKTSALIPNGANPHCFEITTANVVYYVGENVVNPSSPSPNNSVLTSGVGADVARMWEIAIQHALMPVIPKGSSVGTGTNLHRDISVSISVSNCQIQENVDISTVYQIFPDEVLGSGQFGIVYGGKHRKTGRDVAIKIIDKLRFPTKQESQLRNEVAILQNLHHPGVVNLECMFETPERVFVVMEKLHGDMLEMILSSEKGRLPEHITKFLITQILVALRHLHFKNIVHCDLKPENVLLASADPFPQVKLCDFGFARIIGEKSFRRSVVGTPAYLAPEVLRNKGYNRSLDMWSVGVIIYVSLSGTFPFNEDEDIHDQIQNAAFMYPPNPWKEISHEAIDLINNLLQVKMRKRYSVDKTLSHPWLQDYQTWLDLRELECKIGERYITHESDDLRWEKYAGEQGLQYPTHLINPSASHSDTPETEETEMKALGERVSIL

`COc1ccc(-c2ccc3c(N4CCOCC4)nc(N4C[C@@H](C)O[C@@H](C)C4)nc3n2)cc1CO` [Ku-0063794] showed an Activity [1] of 101%, an Activity [2] of 85% and an Activity [3] of 90%. For the same compound, the Activity [4] was 102%, the Activity [5] was 117% and the Activity [6] was 103%. For the same compound, the Activity [7] was 96%, the Activity [8] was 87% and the Activity [9] was 83%. The Activity [10] was 81%, the Activity [11] was 91% and the inhibition (HEK293) was “inactive”. The Activity (MEF [12]) was 46.9%, the Activity (MEF [13]) was 36.5% and the inhibition (mTORC1 (Homo sapiens)) was “Dose-Dependent Effect”. For the same compound, the inhibition (mTORC2 (Homo sapiens)) was “Dose-Dependent Effect” and the Activity [14] was 80%.
